# Data as given in ChEMBL document CHEMBL1143822, “Three-dimensional quantitative structure-activity relationship analysis of human CYP51 inhibitors” (Drug Metab Dispos, 2007).
# B1: Lanosterol 14-alpha demethylase (Homo sapiens) (protein)
# chain: MAAAAGMLLLGLLQAGGSVLGQAMEKVTGGNLLSMLLIACAFTLSLVYLIRLAAGHLVQLPAGVKSPPYIFSPIPFLGHAIAFGKSPIEFLENAYEKYGPVFSFTMVGKTFTYLLGSDAAALLFNSKNEDLNAEDVYSRLTTPVFGKGVAYDVPNPVFLEQKKMLKSGLNIAHFKQHVSIIEKETKEYFESWGESGEKNVFEALSELIILTASHCLHGKEIRSQLNEKVAQLYADLDGGFSHAAWLLPGWLPLPSFRRRDRAHREIKDIFYKAIQKRRQSQEKIDDILQTLLDATYKDGRPLTDDEVAGMLIGLLLAGQHTSSTTSAWMGFFLARDKTLQKKCYLEQKTVCGENLPPLTYDQLKDLNLLDRCIKETLRLRPPIMIMMRMARTPQTVAGYTIPPGHQVCVSPTVNQRLKDSWVERLDFNPDRYLQDNPASGEKFAYVPFGAGRHRCIGENFAYVQIKTIWSTMLRLYEFDLIDGYFPTVNYTTMIHTPENPVIRYKRRSK
# Assays:
# [1] = molecular target: T1, Lanosterol 14-alpha demethylase (Homo sapiens, UniProt Q16850); assay: Inhibition of human CYP51 expressed in Topp 3 cells by lanosterol demethylase assay; assay type: cell-based
# T1 sequence (Q16850 whole entry): B1 chain
# Procedure, shortened: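 0.5 ml phosphate buffer pH 7.4 with KCN, NADPH regenerating system, 60 min at 37 °C. Triene product extracted and quantified by chromatography (ergosterol internal standard). IC50 read from plot of % activity remaining vs concentration.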
# [2] = molecular target: T1, Lanosterol 14-alpha demethylase; assay: Binding affinity to human CYP51
# [3] = substrate: CC(C)=CCC[C@@H](C)[C@H]1CC[C@@]2(C)C3=C(CC[C@]12C)[C@@]1(C)CC[C@H](O)C(C)(C)[C@@H]1CC3; assay: Binding affinity to human reconstituted CYP51
Molecule,IC50 [1],also measured
O=C(N[C@@H](Cc1c[nH]cn1)C(=O)N1CCC(O)CC1)c1cc2cc(Cl)ccc2[nH]1,1.3 µM,–
O=C(N[C@@H](Cc1ccc(O)cc1)C(=O)N1CCC(O)CC1)c1cc2cc(Cl)ccc2[nH]1,2.5 µM,–
O=C(N[C@@H](Cc1ccccc1F)C(=O)N1CCC(O)CC1)c1cc2cc(Cl)ccc2[nH]1,0.8 µM,–
O=C(N[C@@H](Cc1cccnc1)C(=O)N1CCC(O)CC1)c1cc2cc(Cl)ccc2[nH]1,26 µM,–
O=C(NC(Cc1ccccc1)C(=O)O)c1cc2cc(Cl)ccc2[nH]1 (stereo not given),> 200 µM,–
O=C(N[C@@H](Cc1ccccc1)C(=O)N1CCC(O)CC1)c1cc2c([nH]1)CCCC2,> 200 µM,–
COc1ccc(C[C@H](NC(=O)c2cc3cc(Cl)ccc3[nH]2)C(=O)N2CCC(O)CC2)cc1,4.5 µM,–
O=C(N[C@@H](Cc1ccccc1)C(=O)N1CCC(O)CC1)c1cc2cc(Cl)ccc2[nH]1,3.1 µM,–
O=C(N[C@@H](Cc1ccccc1)C(=O)N1CCC(O)CC1)c1cc2ccccc2[nH]1,0.91 µM,–
O=C(NC(Cc1ccccc1)C(=O)N1CCC(O)CC1)c1ccc[nH]1 (stereo not given),> 200 µM,–
O=C(N[C@H](Cc1ccccc1)C(=O)N1CCC(O)CC1)c1cc2cc(Cl)ccc2[nH]1,100 µM,–
O=C(N[C@@H](Cc1ccc(Cl)cc1)C(=O)N1CCC(O)CC1)c1cc2cc(Cl)ccc2[nH]1,9.7 µM,–
O=C(N[C@@H](Cc1ccccc1)C(=O)N1CCC(O)CC1)c1cc2cc(F)ccc2[nH]1,75 µM,–
O=C(NC1(C(=O)N2CCC(O)CC2)CCCC1)c1cc2cc(Cl)ccc2[nH]1,100 µM,–
O=C(N[C@@H](Cc1ccc(F)cc1)C(=O)N1CCC(O)CC1)c1cc2cc(Cl)ccc2[nH]1,4 µM,–
O=C(N[C@@H](Cc1ccccc1Cl)C(=O)N1CCC(O)CC1)c1cc2cc(Cl)ccc2[nH]1 [ANALOGUE A],0.3 µM,–
CCCCC/C=C\C/C=C\C/C=C\C/C=C\CCCC(=O)NCCO [ANANDAMIDE],> 200 µM,–
CCCCC/C=C\C/C=C\C/C=C\C/C=C\CCCC(=O)O [ARACHIDONIC ACID],> 200 µM,–
Clc1ccc(C2(Cn3cncn3)OCCO2)c(Cl)c1 [AZACONAZOLE],> 10 µM,–
c1ccc2[nH]cnc2c1 [BENZIMIDAZOLE],> 200 µM,–
c1ccc(-c2ccc(C(c3ccccc3)n3ccnc3)cc2)cc1 (stereo not given) [BIFONAZOLE],0.342 µM,–
CCCNC(=O)NS(=O)(=O)c1ccc(Cl)cc1 [CHLORPROPAMIDE],> 200 µM,–

Molecule,IC50 [1],also measured
CC(C)CCC[C@@H](C)[C@H]1CC[C@H]2[C@@H]3CC=C4C[C@@H](O)CC[C@]4(C)[C@H]3CC[C@]12C [CHOLESTEROL],> 200 µM,–
Clc1ccccc1C(c1ccccc1)(c1ccccc1)n1ccnc1 [CLOTRIMAZOLE],0.13 µM,–
Clc1ccc(COC(Cn2ccnc2)c2ccc(Cl)cc2Cl)cc1 (stereo not given) [ECONAZOLE],0.05 µM,–
CC[C@H]1OC(=O)[C@H](C)[C@@H](O[C@H]2C[C@@](C)(OC)[C@@H](O)[C@H](C)O2)[C@H](C)[C@@H](O[C@@H]2O[C@H](C)C[C@H](N(C)C)[C@H]2O)[C@](C)(O)C[C@@H](C)C(=O)[C@H](C)[C@@H](O)[C@]1(C)O [ERYTHROMYCIN],> 200 µM,–
COC1=CC(=O)C[C@@H](C)[C@]12Oc1c(Cl)c(OC)cc(OC)c1C2=O [GRISEOFULVIN],50 µM,–
CCC(C)n1ncn(-c2ccc(N3CCN(c4ccc(OCC5COC(Cn6cncn6)(c6ccc(Cl)cc6Cl)O5)cc4)CC3)cc2)c1=O (stereo not given) [ITRACONAZOLE],3.6 µM,–
CC(=O)N1CCN(c2ccc(OC[C@H]3CO[C@](Cn4ccnc4)(c4ccc(Cl)cc4Cl)O3)cc2)CC1 [KETOCONAZOLE],0.19 µM,Kd [2]: 8 µM
CC[C@H](C)C(=O)O[C@H]1C[C@@H](C)C=C2C=C[C@H](C)[C@H](CC[C@@H]3C[C@@H](O)CC(=O)O3)[C@H]21 [LOVASTATIN],> 200 µM,–
Cn1cc[nH]c1=S [METHIMAZOLE],> 200 µM,–
Cc1ncc([N+](=O)[O-])n1CCO [METRONIDAZOLE],> 200 µM,–
Clc1ccc(COC(Cn2ccnc2)c2ccc(Cl)cc2Cl)c(Cl)c1 (stereo not given) [MICONAZOLE],0.2 µM,–
CC(=O)[C@H]1CC[C@H]2[C@@H]3CC=C4C[C@@H](O)CC[C@]4(C)[C@H]3CC[C@]12C [PREGNENOLONE],> 200 µM,–
CC(=O)[C@H]1CC[C@H]2[C@@H]3CCC4=CC(=O)CC[C@]4(C)[C@H]3CC[C@]12C [PROGESTERONE],> 200 µM,–
CO[C@H]1/C=C/O[C@@]2(C)Oc3c(C)c(O)c4c(O)c(c(/C=N/N5CCN(C)CC5)c(O)c4c3C2=O)NC(=O)/C(C)=C\C=C\[C@H](C)[C@H](O)[C@@H](C)[C@@H](O)[C@@H](C)[C@H](OC(C)=O)[C@@H]1C [RIFAMPIN],30 µM,–
Nc1ccc(S(=O)(=O)Nc2ccnn2-c2ccccc2)cc1 [SULFAPHENAZOLE],> 200 µM,–
O=C1C(CC[S+]([O-])c2ccccc2)C(=O)N(c2ccccc2)N1c1ccccc1 (stereo not given) [SULFINPYRAZONE],> 200 µM,–
CC(C)N1CCN(c2ccc(OC[C@H]3CO[C@](Cn4cncn4)(c4ccc(Cl)cc4Cl)O3)cc2)CC1 [TERCONAZOLE],3 µM,–
C[C@]12CC[C@H]3[C@@H](CCC4=CC(=O)CC[C@@]43C)[C@@H]1CC[C@@H]2O [TESTOSTERONE],50 µM,–
CCCCNC(=O)NS(=O)(=O)c1ccc(C)cc1 [TOLBUTAMIDE],> 200 µM,–
Cc1cccc(N(C)C(=S)Oc2ccc3ccccc3c2)c1 [TOLNAFTATE],50 µM,–
OC(c1ccccc1)(c1cncnc1)c1ccc(Cl)cc1Cl (stereo not given) [TRIARIMOL],> 10 µM,–
B1,–,Km [3]: 30 µM
